Published values collected from several papers.
Compare with care: the assays were run in different laboratories.
Target: Serine/threonine-protein kinase Sgk1 (SGK1, Homo sapiens, UniProt O00141)

CN(C)C1CCN(CC#Cc2nn(C3CCCC3)c3nc(NCc4ccccc4)ncc23)C1 (stereo not drawn)
inhibition (enzyme activity, inhibitor, FRET; 10 µM): 20%

C=CC(=O)Nc1cc(Nc2nccc(Nc3cc(Cl)c(F)cc3C(C)(C)O)n2)c(OC)cc1N1CC[C@@H](N(C)C)C1
inhibition (enzyme activity, inhibitor; 1 µM): 12%

CNC(=O)c1cc(Oc2ccc(NC(=O)Nc3ccc(Cl)c(C(F)(F)F)c3)cc2)ccn1
inhibition (enzyme activity, inhibitor; 10 µM): -21%

COc1cc2ncnc(Nc3ccc(Oc4ccccc4)c(C)c3C)c2cc1OC
inhibition (enzyme activity, inhibitor; 1 µM): 0%

CC(C)(O)c1cncc(-c2nc3ccc(F)cc3n2C2CC2)c1
remaining binding (cell-free assay, competition with immobilised ligand; 1 µM): 100%

FC(F)(F)Oc1cccc(-c2cnc3ccc(-c4ccncc4)nn23)c1
activity vs control (enzyme activity, inhibitor, radiometric; 1 µM): 103%

Fc1cccc(-n2cnc3c(NCc4nc5c(F)c(F)ccc5[nH]4)nc(N4CCOCC4)nc32)c1
binding vs control (binding, competition with immobilised ligand; 10 µM): 24%

COc1cc(-c2cn(C3CCc4ccccc4N(CC(F)(F)F)C3=O)nn2)ccc1-n1ccc(C)n1 (stereo not drawn)
remaining binding (cell-free assay, competition with immobilised ligand; 1 µM): 88%

Cc1sc(C(=O)NC2COC2)cc1-n1cc(NC(=O)Nc2c(F)cccc2Cl)cn1
remaining activity (enzyme activity, inhibitor; 10 µM): 115%

CN(C)C(=O)Cn1cc(-c2nc(C3(c4ccc(-c5cnc(N)nc5)cc4)CC3)no2)cn1
remaining binding (cell-free assay, competition with immobilised ligand; 1 µM): 96%

CCN(CC)c1ccc(C2=NNC(=O)CC2C)cc1[N+](=O)[O-] (stereo not drawn)
remaining activity (enzyme activity, inhibitor; 10 µM): 100%

O=C(N1CCS(=O)(=O)CC1)N1C[C@H](c2ccc(OC(F)(F)F)cc2)C[C@H](c2nc(C3CC3)no2)C1
remaining binding (cell-free assay, competition with immobilised ligand; 1 µM): 91%

Cc1cc(NC(=O)c2cccc3cc(-c4cccc5[nH]nc(N)c45)ccc23)ccc1F
activity vs control (enzyme activity, inhibitor; 0.1 µM): 87%

O=C(O)c1cc(-c2ccc(C3CCNCC3)cc2)c2ccc(-c3ccc(C(F)(F)F)cc3)cc2c1
remaining binding (cell-free assay, competition with immobilised ligand; 1 µM): 100%

Cc1cnc(NC2CCOCC2)nc1-n1cnc(C(=O)NC(CN)c2cc(F)cc(Cl)c2)c1 (stereo not drawn)
remaining activity (enzyme activity, inhibitor, radiometric; 1 µM): 23%

CNc1cccc2cc(C(=O)Nc3ccc(C(=O)O)cc3)c(=O)[nH]c12
inhibition (enzyme activity, inhibitor; 10 µM): 8.2%

COc1cc(Cl)c(C(=O)N[C@@H](CN[C@H]2CC[C@@H](N)CC2)Cc2ccc(C#N)cc2)cc1-c1ccc(CN[C@H](C)c2ccc(C)cc2)o1
remaining activity (enzyme activity, inhibitor; 1 µM): 94%

CCCS(=O)(=O)Nc1ccc(F)c(C(=O)c2c[nH]c3ncc(-c4ccc(Cl)cc4)cc23)c1F
inhibition (enzyme activity, inhibitor; 1 µM): < 10%

CCCOc1ccc(OC)c(F)c1C(=O)c1ccc(C(=O)N[C@@H]2CNC[C@H]2NC(=O)c2ccc3[nH]ncc3c2)cc1
remaining activity (enzyme activity, inhibitor; 0.5 µM): 47%

O=C(O)[C@@H]1[C@@H](Cn2nnc3ccccc3c2=O)CC[C@H]1C(=O)c1ccc(OCCC2CCOCC2)cc1
remaining binding (cell-free assay, competition with immobilised ligand; 1 µM): 74%

CC[C@H](CO)Nc1nc(NCc2ccccc2)c2ncn(C(C)C)c2n1
remaining signal (cell-free assay; 0.5 µM): 120%
